# In the library only some 1.7% were active in any assay of this set; here they are far more common.
# TPT1 inhibitor – C. albicans TPT1 enzyme inhibition; recombinant caTPT1, FP RNA substrate dephosphorylation; inhibition, % at 5 µM; actives 0.81% (n = 300,000); AID 1962;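 active = inhibition above the mean of all tested compounds plus 3 SD, set per screening campaign, cut at about 24% in these data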;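 also: plate controls were DMSO alone for no effect and ferristatin control at 100 nM for full effect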
# Rpn11 block – blocks the human proteasome subunit Rpn11 | human 26S proteasome, Ub4-pepOG fluorescence polarization; 20S core pre-blocked with epoxomicin | calls only at 20 µM | actives 0.59% (n = 360,000) | AID 588493;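 active = inhibition at 20 µM, scaled to each plate's controls, above about 33%, limit read from the data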
# HNF4A DNA FP – change in binding of human HNF4 alpha to DNA; HNF4a-FITC DNA binding, fluorescence polarization, 1 h; activity change, % at 10 µM; actives 0.3% (n = 360,000); AID 1224865; in the data active = activity change above about 30%, passing the limit was not always enough
# IDE cell inh – inhibits human insulin-degrading enzyme in HEK cells; P14735; FAbetaB cleavage, fluorescence polarization; inhibition, % at 5.59 µM; actives 0.41% (n = 320,000); AID 434962;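 active = percent inhibition above the average of all tested compounds plus 3 SD, set per screening campaign, cut at about 16% in these data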;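 also: IDE supplied by intact live HEK cells; FP after avidin binding of uncleaved biotin substrate so inhibition keeps polarization high; 0% = DMSO wells and 100% = 60 µM reference IDE inhibitor Ii1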
# IDE cell activ – activators of human insulin-degrading enzyme in cells; HEK cells, FAbeta-B cleavage, fluorescence polarization; 0% vehicle, 100% cell-free pure enzyme wells; AID 493087; activation, % at 5.96 µM; actives 0.073% (n = 340,000); P14735;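 active = activation above the mean of all tested compounds plus 3 SD, set per screening campaign, cut at about 17% in these data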
# CSN inh – blocks human CSN-mediated cullin deneddylation; actives 0.38% (n = 360,000); inhibition, % at 12.5 µM; Purified CSN, SCF-Nedd8-OG deneddylation, fluorescence polarization; Q92905; AID 651999;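 active = pattern-corrected inhibition above about 35%, with an unprinted fluorescence ratio check between 0.5 and 1.5, limit read from the data, passing the limit was not always enough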;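 also: 0% = enzyme with substrate and 100% = substrate without enzyme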
# Target sequence (Q92905 whole entry, looked up, one chain of several): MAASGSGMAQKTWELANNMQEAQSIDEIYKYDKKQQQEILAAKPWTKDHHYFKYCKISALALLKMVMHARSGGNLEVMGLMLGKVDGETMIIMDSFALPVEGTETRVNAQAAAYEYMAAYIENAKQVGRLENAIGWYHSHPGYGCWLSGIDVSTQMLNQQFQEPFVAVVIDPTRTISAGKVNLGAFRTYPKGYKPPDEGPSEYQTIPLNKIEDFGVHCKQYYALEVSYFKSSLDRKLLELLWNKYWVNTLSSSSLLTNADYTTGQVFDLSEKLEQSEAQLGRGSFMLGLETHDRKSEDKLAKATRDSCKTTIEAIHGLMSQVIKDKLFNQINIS
#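 Detection – fluorescence polarization · System – HEK293T-derived human Csn5 enzyme · Controls – substrate-only high control, full reaction low control · Timing – 90 min, room temperature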
# HNF4a DNA conf – change in binding of human HNF4 alpha to DNA, retest; shares compounds with HNF4A DNA FP; HNF4A-FITC DNA binding, fluorescence polarization, 1 h; activity change, % at 12.5 µM; actives 99% (n = 210); call rule not given here
# Starred values were filed as active, the others as inactive; i = inactive; nt = not tested or not shown; + = active, no number.
SMILES,TPT1 inhibitor,Rpn11 block,HNF4A DNA FP,IDE cell inh,IDE cell activ,CSN inh,HNF4a DNA conf
CCOC(=O)c1c(-c2ccc(C)cc2)csc1NC(=O)/C(C#N)=C/c1ccc(O)c(OC)c1,nt,nt,55*,nt,-143,42*,62*
COc1ccc2c(c1)C1=NN(/C(C)=C\C(C)=O)C(c3ccccc3)C1CC2 (configuration not stated),16,i,40*,3,-6,9,53*
O=C(N/N=C/c1coc2ccccc2c1=O)c1cc(Br)ccc1O,3,i,46*,-1,2,27,35*
CCOC(=O)c1c(C)c(C)n2c1NC(=O)C2,nt,nt,57*,nt,nt,21,65*
CC(=O)c1ccc(NC(=O)c2ccc(NC(=O)c3ccco3)cc2)cc1,1,+,86*,-2,2,20,111*
C#CCOCCOCCOCCNc1nc(N2CCN(C(=O)C([C@@H](C)O)n3cc([C@@H](N)CCCCN)nn3)CC2)nc(N2CCN(C(=O)[C@H](CCCCN)n3cc([C@@H](N)[C@H](C)CC)nn3)CC2)n1 (some centres not stated),nt,i,76*,0,1,85*,94*
CCCCNc1c(-c2cc3ccccc3o2)nc2nc(C)cc(C)n12,nt,nt,45*,nt,nt,11,37*
Cc1sc2nc(CSCC(=O)N(C)c3ccccc3)[nH]c(=O)c2c1C,18,i,20,6,-2,6,nt
COc1ccc(/C=C2\SC(=S)N(CCC(=O)NC3=NCCS3)C2=O)cc1OC,0,nt,53*,6,1,-2,77*
CN(C)c1ccc(CNC(=O)CCc2ccc(S(=O)(=O)N3CCCCCC3)cc2)cc1,nt,i,-4,nt,3,-12,nt
COc1cc(/C=C2\SC(=S)N(CC(=O)NC3=NCCS3)C2=O)cc(OC)c1OC,2,i,11,3,8,9,nt
COc1ccc(N(CC(=O)NC(C)C)C(=O)CCC(=O)Nc2ccccn2)cc1,-3,i,-4,0,3,3,nt
Cn1c(=O)c(=O)n(C)c2cc(S(=O)(=O)N3CCc4ccccc43)ccc21,-1,i,43*,-3,3,12,47*
Cc1c(-c2ccc(/C=N/NC(=O)C(=O)Nc3ccccc3F)o2)cccc1[N+](=O)[O-],-1,nt,79*,-1,nt,15,35*
O=C(NCCCN1CCN(c2ccc(F)cc2)CC1)NC12CC3CC(CC(C3)C1)C2,-1,i,5,-7,0,1,nt
C#CCOCCOCCOCCNc1nc(N2CCN(C(=O)[C@H](CCCCN)n3cc(CN)nn3)CC2)nc(N2CCN(C(=O)[C@H](CCC(=O)O)n3cc([C@@H](N)CCCCN)nn3)CC2)n1,nt,i,92*,2,4,100*,123*
Cc1ccc(Nc2nc(Cl)c(C=O)s2)cc1Cl,13,nt,44*,8,5,25,44*
C#CCOCCOCCOCCNc1nc(N2CCN(C(=O)CCCCCCCCCCNC(=O)[C@H](CCCCN)n3cc(CCO)nn3)CC2)nc(N2CCN(C(=O)CCCCCCCCCCNC(=O)[C@H](CCCCN)n3cc(CCCC(=O)O)nn3)CC2)n1,-1,i,48*,7,4,6,66*
N#CC1=C(N)N(c2ccc(F)cc2)C2=C(C1c1ccc(O)cc1)S(=O)(=O)CC2 (configuration not stated),nt,nt,55*,nt,-14,43*,52*
CC1N(C)c2cc(NC(=O)c3ccco3)ccc2C1(C)C (configuration not stated),3,nt,52*,1,-2,102,41*
Cc1ccc2nc(Cl)c(C3CC(c4cccs4)=NN3C(=O)CCCC(=O)O)cc2c1 (configuration not stated),-1,i,2,-1,-4,1,nt
COc1ccc(CCn2c(O)c(C=Nc3cccc(F)c3)c(=O)[nH]c2=O)cc1OC,6,i,1,2,nt,3,nt
O=C(NCCCn1ccnc1)Nc1ccc(Cl)c(Cl)c1,-1,i,1,4,1,0,nt
CC(=O)Oc1ccc(C(=O)Cc2ccc3ccccc3n2)c(O)c1C,15,nt,38*,0,3,21,50*
CCCC1=NN2C(=N)/C(=C\c3cc(C)n(Cc4ccccc4)c3C)C(=O)N=C2S1,5,i,-1,0,-5,5,nt
SMILES,TPT1 inhibitor,Rpn11 block,HNF4A DNA FP,IDE cell inh,IDE cell activ,CSN inh,HNF4a DNA conf
O=[N+]([O-])c1ccc(/C=N/NC(=S)Nc2ccccc2F)o1,3,i,4,1,7,-1,nt
CC(C)(C)c1ccc(C(=O)Nc2ccc(S(N)(=O)=O)cc2)cc1,2,i,-2,-2,4,0,nt
O=C(NC[C@@H]1CCCO1)c1cccc2c1C(=O)c1ccc(N3CCOCC3)cc1S2(=O)=O,nt,i,21,3,3,11,nt
COc1ccc(C)cc1Nc1nc(C)nc2sc(C)cc12,-1,i,3,0,4,2,nt
CC1CCCN(C(=O)c2cc(N3C(=O)C4C5CCC(C5)C4C3=O)ccc2Cl)C1 (configuration not stated),0,nt,nt,-1,nt,nt,nt
N#Cc1ccsc1NC(=O)c1ccc2ncsc2c1,nt,nt,69*,nt,nt,59*,77*
CCOC(=O)N1CCN(C(=O)COC(=O)CSc2ccc([N+](=O)[O-])cc2)CC1,0,i,2,3,1,-1,nt
COC(=O)c1cc(C(=O)c2cc(F)ccc2O)cn2c(=O)c3c(C)c(C)sc3nc12,5,i,68*,5,3,8,66*
Cc1nn(CC2CC2)c(=O)n1-c1ccc(Cl)cc1,2,i,5,-1,5,3,nt
CCOC(=O)c1cc(-c2ccccc2)sc1NC(=O)C(C)C,0,i,-3,0,-1,3,nt
COc1ccc(C(C)(C)C)cc1NC(=O)C1CC=CCC1C(=O)O (configuration not stated),0,i,1,-2,2,4,nt
NC(=O)CC(NC(=O)Cc1ccc(Br)cc1)c1ccc(NC2CCCC2)c([N+](=O)[O-])c1 (configuration not stated),-1,nt,50*,8,-1,27,49*
Cc1cccc(NC(=O)c2sc3nc(-c4ccc(F)cc4)cn3c2C)n1,24,nt,37*,7,-18,36*,38*
CCCCC(=O)Nc1ccc(C(N)=O)cc1,-2,i,2,1,3,11,nt

# Source: PubChem (several laboratories)
